Measurements as given in ChEMBL document CHEMBL2029264, “Indole-based fibrates as potential hypolipidemic and antiobesity agents” (J Med Chem, 2012).
Active and inactive are the calls of the source. The rule behind the calls is not given here.

Experiments:
Rattus norvegicus [1] = test: Antihyperlipidemic activity in HFD-induced hyperlipidemic Charles Foster rat assessed as increase in plasma HDL-total cholesterol level at 100 mg/kg, po administered for 4 weeks relative to control; type: functional
In short: (§1)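 After 4 weeks high-fat feeding plus 4 weeks daily dosing, overnight fast, retro-orbital blood into EDTA tubes. Serum split into VLDL, LDL and HDL by polyanionic precipitation; each fraction assayed for TC, PL, TG and apoprotein (mg/dL plasma). Pooled data from 6 rats/group, mean ± SD, dosed groups compared with high-fat group.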

Rattus norvegicus [2] = test: Antihyperlipidemic activity in HFD-induced hyperlipidemic Charles Foster rat assessed as decrease in plasma LDL-phospholipid level at 100 mg/kg, po administered for 4 weeks relative to control; type: functional; parameters: scale not given: the % may be the effect or the level left; in short: as §1
Rattus norvegicus [3] = test: Antihyperlipidemic activity in HFD-induced hyperlipidemic Charles Foster rat assessed as decrease in liver phospholipid level at 100 mg/kg, po administered for 4 weeks relative to control; type: functional; parameters: scale not given: the % may be the effect or the level left
In short: (§2)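 Adult male Charles Foster rats (200−225 g), high-fat diet 4 weeks, then diet plus daily dosing 4 more weeks; overnight fast, sacrifice, liver washed in cold 0.15 M KCl and held at 4 °C. Lipids extracted from liver homogenate in CHCl3/CH3OH (2:1 v/v), TC, PL and TG read in mg/g; pooled data from 6 rats/group, mean ± SD.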

Rattus norvegicus [4] = test: Antihyperlipidemic activity in Triton WR-1339-induced hyperlipidemic rat assessed as increase in PHLA enzyme level at 100 mg/kg, po; type: functional
In short: (§3)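 Triton WR-1339 given to rats to induce hyperlipidemia; oral dosing. Plasma TC, PL, TG in mg/dL; PHLA as […]/h/mL plasma. Mean ± SD of six rats; Triton group compared with control, Triton plus dosed group compared with Triton group.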

Rattus norvegicus [5] = test: Antihyperlipidemic activity in HFD-induced hyperlipidemic Charles Foster rat assessed as decrease in macrovesicular steatosis at 100 mg/kg, po administered for 4 weeks by light microscopic analysis; type: functional, organism-based; parameters: dose 100 mg/kg
In short: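 Rats on high-fat diet 4 weeks, then diet plus daily dosing for another 4 weeks before sacrifice. Liver sections 4 μm thick, stained with Ehrlich's hematoxylin and eosin, examined by light microscope for centrilobular macrovesicular steatosis.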

Rattus norvegicus [6] = test: Antihyperlipidemic activity in HFD-induced hyperlipidemic Charles Foster rat assessed as decrease in liver triglyceride level at 100 mg/kg, po administered for 4 weeks relative to control; type: functional; parameters: scale not given: the % may be the effect or the level left; in short: as §2
Rattus norvegicus [7] = test: Antihyperlipidemic activity in Triton WR-1339-induced hyperlipidemic rat assessed as increase in LCAT enzyme level at 50 mg/kg, po; type: functional
In short: (§4)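 Separate set of Triton WR-1339-induced hyperlipidemic rats, oral doses of 50, 100 and 150 mg/kg. Plasma TC, PL, TG in mg/dL; PHLA as […]/h/mL plasma. Mean ± SD of six rats versus Triton group.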

Rattus norvegicus [8] = test: Antihyperlipidemic activity in HFD-induced hyperlipidemic Charles Foster rat assessed as increase in serum LCAT enzyme level at 100 mg/kg, po administered for 4 weeks relative to control; type: functional
In short: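 Male Charles Foster rats (200−225 g): high-fat diet 4 weeks, then diet plus daily dosing 4 weeks. Overnight fast, retro-orbital blood in EDTA (3 mg/mL blood), centrifuged to serum. TC, PL, TG in mg/dL; LCAT as nmol cholesterol released/h/L plasma. Mean ± SD; dosed groups compared with high-fat group, P by significance levels.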

Rattus norvegicus [9] = test: Antihyperlipidemic activity in HFD-induced hyperlipidemic Charles Foster rat assessed as increase in deoxycholic acid excretion in feces at 100 mg/kg/day, po administered for 4 weeks measured after 30 days relative to control; type: functional
In short: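 Rats fed high-fat diet 4 weeks, then diet plus daily dosing 4 weeks. Cholic and deoxycholic acid excreted in feces measured; dosed groups compared with high-fat group, control compared with high-fat group.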

Rattus norvegicus [10] = test: Antihyperlipidemic activity in Triton WR-1339-induced hyperlipidemic rat assessed as decrease in plasma triglyceride level at 50 mg/kg, po; type: functional; in short: as §4
Rattus norvegicus [11] = test: Antihyperlipidemic activity in HFD-induced hyperlipidemic Charles Foster rat assessed as decrease in plasma VLDL-apoprotein level at 100 mg/kg, po administered for 4 weeks relative to control; type: functional; parameters: scale not given: the % may be the effect or the level left; in short: as §1
Rattus norvegicus [12] = test: Antihyperlipidemic activity in Triton WR-1339-induced hyperlipidemic rat assessed as decrease in plasma triglyceride level at 150 mg/kg, po; type: functional; in short: as §4
Rattus norvegicus [13] = test: Antiobesity activity in HFD-induced hyperlipidemic Charles Foster rat assessed as decrease in body weight at 100 mg/kg, po administered for 4 weeks; type: functional, organism-based; parameters: dose 100 mg/kg
In short: (§5)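 Adult male Charles Foster rats given high-fat or normal diet 4 weeks, then diet plus vehicle or daily dosing 4 more weeks, sacrificed at week 8. Body weight gain, food intake, food efficiency ratio (weight gain/food intake over the period), and mesenteric, gonadal, inguinal and perirenal fat-pad weights recorded; mean ± SD, n = 6.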

Rattus norvegicus [14] = test: Antihyperlipidemic activity in HFD-induced hyperlipidemic Charles Foster rat assessed as decrease in plasma LDL-total cholesterol level at 100 mg/kg, po administered for 4 weeks relative to control; type: functional; parameters: scale not given: the % may be the effect or the level left; in short: as §1
Rattus norvegicus [15] = test: Antihyperlipidemic activity in Triton WR-1339-induced hyperlipidemic rat assessed as decrease in plasma phospholipid level at 50 mg/kg, po; type: functional; in short: as §4
Rattus norvegicus [16] = test: Antihyperlipidemic activity in po dosed Triton WR-1339-induced hyperlipidemic rat assessed as decrease in plasma triglyceride level; type: functional, organism-based; in short: as §3
Rattus norvegicus [17] = test: Antihyperlipidemic activity in po dosed Triton WR-1339-induced hyperlipidemic rat assessed as decrease in plasma total cholesterol level; type: functional, organism-based; in short: as §3
Rattus norvegicus [18] = test: Antihyperlipidemic activity in Triton WR-1339-induced hyperlipidemic rat assessed as decrease in plasma total cholesterol level at 50 mg/kg, po; type: functional; in short: as §4
Rattus norvegicus [19] = test: Antiobesity activity in HFD-induced hyperlipidemic Charles Foster rat assessed as decrease in inguinal fat-pad at 100 mg/kg, po administered for 4 weeks; type: functional, organism-based; parameters: dose 100 mg/kg; in short: as §5
Rattus norvegicus [20] = test: Antiobesity activity in HFD-induced hyperlipidemic Charles Foster rat assessed as decrease in gonadal fat-pad at 100 mg/kg, po administered for 4 weeks; type: functional, organism-based; parameters: dose 100 mg/kg; in short: as §5
Rattus norvegicus [21] = test: Antiobesity activity in HFD-induced hyperlipidemic Charles Foster rat assessed as decrease in mesenteric fat-pad at 100 mg/kg, po administered for 4 weeks; type: functional, organism-based; parameters: dose 100 mg/kg; in short: as §5
Rattus norvegicus [22] = test: Antihyperlipidemic activity in Triton WR-1339-induced hyperlipidemic rat assessed as increase in PHLA enzyme level at 50 mg/kg, po; type: functional; in short: as §4
Rattus norvegicus [23] = test: Antihyperlipidemic activity in Triton WR-1339-induced hyperlipidemic rat assessed as decrease in plasma triglyceride level at 100 mg/kg, po relative to control; type: functional; parameters: scale not given: the % may be the effect or the level left; in short: as §3
Rattus norvegicus [24] = test: Antihyperlipidemic activity in HFD-induced hyperlipidemic Charles Foster rat assessed as decrease in plasma VLDL-total cholesterol level at 100 mg/kg, po administered for 4 weeks relative to control; type: functional; parameters: scale not given: the % may be the effect or the level left; in short: as §1
Rattus norvegicus [25] = test: Antihyperlipidemic activity in HFD-induced hyperlipidemic Charles Foster rat assessed as decrease in plasma VLDL-triglyceride level at 100 mg/kg, po administered for 4 weeks relative to control; type: functional; parameters: scale not given: the % may be the effect or the level left; in short: as §1
Rattus norvegicus [26] = test: Antihyperlipidemic activity in Triton WR-1339-induced hyperlipidemic rat assessed as decrease in plasma total cholesterol level at 150 mg/kg, po; type: functional; in short: as §4
Rattus norvegicus [27] = test: Antihyperlipidemic activity in HFD-induced hyperlipidemic Charles Foster rat assessed as decrease in liver total cholesterol level at 100 mg/kg, po administered for 4 weeks relative to control; type: functional; parameters: scale not given: the % may be the effect or the level left; in short: as §2
Rattus norvegicus [28] = test: Antihyperlipidemic activity in po dosed Triton WR-1339-induced hyperlipidemic rat assessed as increase in PHLA; type: functional, organism-based; in short: as §3

Row | Compound | Activity (Rattus norvegicus [1]) [%] | Activity (Rattus norvegicus [2]) [%] | Activity (Rattus norvegicus [3]) [%] | percent increase (Rattus norvegicus [4]) [%] | Activity (Rattus norvegicus [5]) | Activity (Rattus norvegicus [6]) [%] | Activity (Rattus norvegicus [7]) [nmol/h/mL] | Activity (Rattus norvegicus [8]) [%] | Activity (Rattus norvegicus [9]) [%] | Activity (Rattus norvegicus [10]) [mg/dL] | Activity (Rattus norvegicus [11]) [%] | Activity (Rattus norvegicus [12]) [mg/dL] | Activity (Rattus norvegicus [13]) | Activity (Rattus norvegicus [14]) [%] | Activity (Rattus norvegicus [15]) [mg/dL] | Activity (Rattus norvegicus [16]) | Activity (Rattus norvegicus [17]) | Activity (Rattus norvegicus [18]) [mg/dL] | Activity (Rattus norvegicus [19]) | Activity (Rattus norvegicus [20]) | also measured
1 | CCOC(=O)C(C)Oc1ccc(C(c2cn(CC)c3ccccc23)c2cn(CC)c3ccccc23)cc1 (stereo unspecified) | 14 | 25 | 28 | 12 | Active | 27 | 8 | 32 | 28 | 12 | 26 | 26 | Active | 24 | 15 | Dose-dependent effect | Dose-dependent effect | 16 | Active | Active | Activity (Rattus norvegicus [21]): Active; percent increase (Rattus norvegicus [22]): 11%; Activity (Rattus norvegicus [23]): 25%; Activity (Rattus norvegicus [24]): 21%; Activity (Rattus norvegicus [25]): 24%; Activity (Rattus norvegicus [26]): 33 mg/dL; Activity (Rattus norvegicus [27]): 23%; Activity (Rattus norvegicus [28]): Dose-dependent effect
2 | CCOC(=O)CCCOc1ccc(C(c2cn(C)c3ccccc23)c2cn(C)c3ccccc23)cc1 | 12 | 20 | 23 | 15 | Active | 24 | 11 | 29 | 31 | 13 | 33 | 27 | Active | 22 | 16 | Dose-dependent effect | Dose-dependent effect | 15 | Active | Active | Activity (Rattus norvegicus [21]): Active; percent increase (Rattus norvegicus [22]): 10%; Activity (Rattus norvegicus [23]): 27%; Activity (Rattus norvegicus [24]): 15%; Activity (Rattus norvegicus [25]): 17%; Activity (Rattus norvegicus [26]): 35 mg/dL; Activity (Rattus norvegicus [27]): 26%; Activity (Rattus norvegicus [28]): Dose-dependent effect
